What all share (assay type): functional
For assay [1], the system named is Mus musculus. The experiment in a line: Antiinflammatory activity in mouse assessed as inhibition of xylene-induced ear edema at 40 mg/kg, po. The gist of the method:
(§1)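 Male and female Kunming mice (20–26 g) given the test substance by the oral route at 40 mg/kg. Percent inhibition was scored in the xylene-induced ear edema model (anti-inflammatory) or the acetic acid-induced writhing model (analgesic).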

For assay [2], the system named is Mus musculus. Description: Analgesic activity in Kunming mouse assessed as inhibition of acetic acid-induced writhing response at 40 mg/kg, po. The gist of the method: as §1
In general terms: In writhing tests, fewer writhes than in controls are read as antinociception.

Assay [3] deals with Mus musculus. Description: Antiinflammatory activity in orally dosed mouse assessed as inhibition of xylene-induced ear edema. To be noted: po. The gist of the method: (§2)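 Male and female Kunming mice (20–26 g) dosed orally. ED50 was determined in the xylene-induced ear edema model (anti-inflammatory) or the acetic acid-induced writhing model (analgesic).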
For assay [4], the system named is Mus musculus. Description: Analgesic activity in orally dosed Kunming mouse assessed as inhibition of acetic acid-induced writhing response. The conditions noted are these: po. The gist of the method:
as §2

Assay [5] concerns Rattus norvegicus. The experiment in a line: Antiinflammatory activity in rat assessed as inhibition of carrageenan-induced paw edema. Background: Carrageenan injected into the paw causes an acute inflammation.

Take `CN1CCN(C(=O)c2cc(-c3ccc(F)cc3F)ccc2OC(=O)c2ccccc2)CC1`: the inhibition in vivo at 40 mg/kg amounted to 27.5% in assay [1] and 88.3% in assay [2].
In the case of `CC(=O)Oc1ccc(-c2ccc(F)cc2F)cc1C(=O)O`, the results for the inhibition in vivo at 40 mg/kg in assay [1] and in assay [2] were 13.7% and 0%, respectively.
For the compound `O=C(Oc1ccc(-c2ccc(F)cc2F)cc1C(=O)O)c1ccccc1`, the inhibition in vivo at 40 mg/kg in assay [1] came out at 16.1%; in assay [2], 7.97%.
As to `CC(=O)Oc1ccc(-c2ccc(F)cc2F)cc1C(=O)Nc1cc(C)ccc1C`, the inhibition in vivo at 40 mg/kg in assay [1] was 22%; in assay [2], 13.2%.
With `Cc1ccccc1NC(=O)c1cc(-c2ccc(F)cc2F)ccc1OC(=O)c1ccccc1`, the inhibition in vivo at 40 mg/kg amounted to 21.4% in assay [1] and 20.8% in assay [2].
`CCN(CC)C(=O)c1cc(-c2ccc(F)cc2F)ccc1OC(=O)c1ccccc1`: in assay [3], the ED50 was 25.7 mg/kg. Also, the values for the inhibition in vivo at 40 mg/kg in assay [1] and in assay [2] were 65.2% and 0%, respectively.
Take `CC(=O)Oc1ccc(-c2ccc(F)cc2F)cc1C(=O)NN1CCOCC1`: the values for the inhibition in vivo at 40 mg/kg in assay [1] and in assay [2] were 0% and 28.5%, respectively.
Take `CNC(=O)c1cc(-c2ccc(F)cc2F)ccc1OC(=O)c1ccccc1`: the median effective dose (ED50) worked out at 24.2 mg/kg in assay [3] and 43.8 mg/kg in assay [4]. For the same compound, the inhibition in vivo at 40 mg/kg is 68.9% in assay [1] and 47.5% in assay [2].
As for `O=C(Oc1ccc(-c2ccc(F)cc2F)cc1C(=O)Nc1ccccc1)c1ccccc1`, the inhibition in vivo at 40 mg/kg in assay [1] was determined as 19.8%; in assay [2] it was 5.57%.
On to `CC(=O)Oc1ccc(-c2ccc(F)cc2F)cc1C(=O)Nc1ccccc1Cl`, for which the values for the inhibition in vivo at 40 mg/kg in assay [1] and in assay [2] were 41.4% and 11.7%, respectively.
`CC(=O)Oc1ccc(-c2ccc(F)cc2F)cc1C(=O)Nc1ccc(Cl)cc1`: the figures for the inhibition in vivo at 40 mg/kg in assay [1] and in assay [2] were 0% and 29.9%, respectively.
The matching figures for `CC(=O)Oc1ccc(-c2ccc(F)cc2F)cc1C(=O)Nc1ccccc1C`: 19.6% and 12.3%.
`CC(=O)Oc1ccc(-c2ccc(F)cc2F)cc1C(=O)Nc1ccc(C)cc1`: the inhibition in vivo at 40 mg/kg in assay [1] is 36.4%; in assay [2] it was 31%.
Take `CC(=O)Oc1ccc(-c2ccc(F)cc2F)cc1C(=O)NCc1ccccc1`: the inhibition in vivo at 40 mg/kg in assay [1] is 34.1%; in assay [2], 16.6%.
`CCNC(=O)c1cc(-c2ccc(F)cc2F)ccc1OC(C)=O`: the inhibition in vivo at 40 mg/kg in assay [1] turned out to be 5.38%; in assay [2] it was 23.9%.
The matching figures for `CC(=O)Oc1ccc(-c2ccc(F)cc2F)cc1C(=O)NC1CCCCC1`: 0% and 15.6%.
For `CC(=O)Oc1ccc(-c2ccc(F)cc2F)cc1C(=O)Nc1ccccc1`, the inhibition in vivo at 40 mg/kg in assay [1] amounted to 23.2%; in assay [2], 8.9%.
As for `CC(=O)Oc1ccc(-c2ccc(F)cc2F)cc1C(=O)Nc1cccc(C)c1`, the inhibition in vivo at 40 mg/kg turned out to be 12.8% in assay [1] and 19% in assay [2].
The corresponding values for `CNC(=O)c1cc(-c2ccc(F)cc2F)ccc1OC(C)=O` are 48.8% and 29.9%.
For the compound `O=C(O)c1cc(-c2ccc(F)cc2F)ccc1O` [DIFLUNISAL], the ED50 in assay [5] was 59.6 mg/kg. The figures for the inhibition in vivo at 40 mg/kg in assay [1] and in assay [2] were 39.9% and 8.33%, respectively.

As a reminder, the inhibition in vivo is the drop in the measured response relative to a control, in per cent. The term ED50 denotes the midpoint of the dose-response relation.

Values taken from ChEMBL document CHEMBL1154511, “Synthesis and biological evaluation of amide derivatives of diflunisal as potential anti-inflammatory agents” (2009).
